The values that follow come from ChEMBL document CHEMBL4393719, “Tetrahydro-3-benzazepines with fluorinated side chains as NMDA and σ1 receptor antagonists: Synthesis, receptor affinity, selectivity and antiallodynic activity” (Eur J Med Chem, 2019).

The nature of experiment [1]: Displacement of [3H] ifenprodil from GluN2B/GluN1a (unknown origin) expressed in mouse L(tk-) cell membranes incubated for 120 mins by scintillation counting method. Further details: species or system Homo sapiens. An outline of the steps: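 Membranes from mouse L(tk-) cells co-transfected with dexamethasone-inducible GluN1a/GluN2B (1:5), induced 24 h with 4 μM dexamethasone plus 4 μM ketamine.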
For orientation: In a radioligand displacement assay an active substance lowers the binding of a labelled ligand.

The species entered for a further experiment is Sus scrofa. The conditions noted are these: at 1 µM.
The nature of experiment [2]: Selectivity ratio of Ki for sigma1 receptor in guinea pig brain cortex membranes to ratio of Ki for GluN2B/GluN1a (unknown origin) expressed in mouse L(tk-) cell membranes. Format: cell-based.
Experiment [3] concerns the target Sigma non-opioid intracellular receptor 1 (Cavia porcellus, UniProt Q60492). Format: cell membranes.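 Also: radioligand displacement of [3H]-(+)-pentazocine from guinea pig brain cortex membranes, 120 min incubation, bound radioactivity read by scintillation counting.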
The target in experiment [4] is T1, Sigma intracellular receptor 2 (Rattus norvegicus, UniProt Q5U3Y7).
T1 sequence (Q5U3Y7 whole entry): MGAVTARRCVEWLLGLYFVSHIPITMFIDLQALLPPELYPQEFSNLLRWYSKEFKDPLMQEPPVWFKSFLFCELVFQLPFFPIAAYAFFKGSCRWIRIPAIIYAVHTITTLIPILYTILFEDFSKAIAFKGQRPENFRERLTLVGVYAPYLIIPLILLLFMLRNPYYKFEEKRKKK
Kind of experiment: Displacement of [3H]-di-o-tolylguanidine from sigma2 receptor in rat liver membranes incubated for 120 mins by scintillation counting method. Format: cell membranes.

A short description of experiment [5]: Selectivity ratio of Ki for sigma2 receptor in rat liver membranes to ratio of Ki for GluN2B/GluN1a (unknown origin) expressed in mouse L(tk-) cell membranes. The format is cell-based.

By pKi is commonly meant −log10 of the Ki, conventionally taken in molar units. High values mean a small Ki, low ones a large Ki. Broadly, the inhibition is the share of the control response that was lost under treatment. Lower therefore signals a weak effect.

pKi: −log10 of the molar value.

Sigma non-opioid intracellular receptor 1, sequence (Q60492 whole entry): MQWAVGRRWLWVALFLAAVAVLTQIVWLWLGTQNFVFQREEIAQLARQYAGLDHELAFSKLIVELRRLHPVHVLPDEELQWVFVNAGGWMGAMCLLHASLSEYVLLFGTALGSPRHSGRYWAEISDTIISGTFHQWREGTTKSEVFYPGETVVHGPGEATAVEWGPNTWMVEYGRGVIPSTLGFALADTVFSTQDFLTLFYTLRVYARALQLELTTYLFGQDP

Consider `OC(CN1CCC(Cc2ccc(F)cc2)CC1)c1ccc(Cl)cc1` (stereo unspecified) [ELIPRODIL], for which, in experiment [1], the pKi is 7.89.

In the case of `Oc1ccc2c(c1)CCN(CCC(F)Cc1ccccc1)CC2` (racemic) [listing 1 of 2 here], the inhibition in the experiment listed under Sus scrofa was 15%.

Turning to `Oc1ccc2c(c1)CCN(CCCCc1ccccc1)CC2O` (stereo unspecified), the Ratio Ki in experiment [2] lay in the range of 2 to 3. Also, the inhibition in the experiment filed under Sus scrofa came to 35%.

For the compound `COc1ccc2c(c1)CCN(CC(F)CCc1ccccc1)CC2O` (stereo unspecified), the pKi in experiment [1] is 6.30; in experiment [3], 6.23; in experiment [4], 5.10. Also, the Ratio Ki in experiment [5] amounted to 15. Besides, the inhibition in the experiment filed under Sus scrofa stood at 0%.

`OC1CN(CCC(F)Cc2ccccc2)CCc2cc(OCc3ccccc3)ccc21` (stereo unspecified): the pKi is 6.09 in experiment [1], 6.74 in experiment [3] and 5.74 in experiment [4]. Besides, in experiment [5], the Ratio Ki was determined as 2. For the same compound, in the experiment listed under Sus scrofa, the inhibition was 0%.

In the case of `Oc1ccc2c(c1)CCN(CCC(F)Cc1ccccc1)CC2` (single isomer, unassigned; (-)), the figures for the pKi in experiment [1], in experiment [3] and in experiment [4] were 7.19, 7.60 and 7.20, respectively.

Take `FCCOc1ccc2c(c1)CCN(CCC(F)Cc1ccccc1)CC2` (stereo unspecified): the pKi is 6.46 in experiment [1], 7.60 in experiment [3] and 6.28 in experiment [4].

Regarding `FC(CCOc1ccc2c(c1)CCN(CCC(F)Cc1ccccc1)CC2)Cc1ccccc1` (stereo unspecified), the pKi was 6.60 in experiment [1], 6.73 in experiment [3] and 6.19 in experiment [4].

With `Oc1ccc2c(c1)CCN(CC(F)CCc1ccccc1)CC2` (stereo unspecified), the pKi in experiment [1] was 7.07; in experiment [3], 7.15; in experiment [4], 6.82. This compound also showed an inhibition in the experiment filed under Sus scrofa of 0%.

Take `COc1ccc2c(c1)CCN(CCCCc1ccccc1)CC2`: the pKi in experiment [1] was 7.26; in experiment [3], 7.96; in experiment [4] it was 7.25. For the same compound, in the experiment filed under Sus scrofa, the inhibition came out at 0%.

For `Oc1ccc2c(c1)CCN(CCC(F)Cc1ccccc1)CC2O` (stereo unspecified), the values for the pKi in experiment [1], in experiment [3] and in experiment [4] were 6.37, 5.85 and 6.89, respectively. For the same compound, the Ratio Ki in experiment [2] fell in the range of 2 to 3. Besides, in the experiment filed under Sus scrofa, the inhibition came to 8%.

Consider `Oc1ccc2c(c1)CCN(CCC(F)Cc1ccccc1)CC2` (single isomer, unassigned; (+)), for which the pKi in experiment [1] is 7.27; in experiment [3] it was 8.00; in experiment [4], 7.31.

On to `COc1ccc2c(c1)CCN(CCC(F)Cc1ccccc1)CC2O` (stereo unspecified), for which the pKi is 6.20 in experiment [1], 6.68 in experiment [3] and 5.35 in experiment [4]. The Ratio Ki in experiment [5] stood at 7. The inhibition in the experiment listed under Sus scrofa came out at 0%.

Take `Oc1ccc2c(c1)CCN(CCCCc1ccccc1)CC2`: the pKi in experiment [1] was 8.00; in experiment [3] it was 7.49; in experiment [4], 7.92. Also, the Ratio Ki in experiment [2] fell in the range of 2 to 3.

As to `COc1ccc2c(c1)CCN(CC(F)CCc1ccccc1)CC2` (stereo unspecified), the pKi in experiment [1] is 6.22; in experiment [3], 6.67; in experiment [4], 6.13. Also, the inhibition in the experiment listed under Sus scrofa amounted to 0%.

Consider `FC(CCc1ccccc1)CN1CCc2ccccc2CC1` (stereo unspecified), for which the pKi in experiment [1] is 6.62; in experiment [3], 6.97; in experiment [4] it was 6.48. Further, in the experiment filed under Sus scrofa, the inhibition stood at 0%.

Take `Oc1ccc2c(c1)CCN(CCC(F)Cc1ccccc1)CC2` (racemic) [listing 2 of 2 here]: the pKi in experiment [1] was 7.80; in experiment [3], 7.77; in experiment [4], 7.41.

The compound `OC1CN(CCCCc2ccccc2)CCc2cc(OCc3ccccc3)ccc21` (stereo unspecified) had a pKi in experiment [1] of 6.30. Also, the Ratio Ki in experiment [5] was found to be 2.

Turning to `OC1CN(CC(F)CCc2ccccc2)CCc2cc(OCc3ccccc3)ccc21` (stereo unspecified), the results for the negative logarithm of the Ki (pKi) in experiment [1], in experiment [3] and in experiment [4] were 6.11, 6.41 and 5.85, respectively. The Ratio Ki in experiment [5] was determined as 2. The compound also came in with an inhibition in the experiment listed under Sus scrofa of 0%.
